Data reported in ChEMBL document CHEMBL4513216, “Probing the Open Global Health Chemical Diversity Library for Multistage-Active Starting Points for Next-Generation Antimalarials” (ACS Infect Dis, 2020).

Test: Toxicity liver stage against HepG2, at 10uM
Format: cell-based
Design: test concentration 10 uM, cell line HepG2-A16-CD81EGFP
Conditions: human, HepG2-A16-CD81EGFP cells; read-out: INHIBITION
Procedure, shortened: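 Uninfected HepG2-A16-CD81EGFP cells, 3 × 10^3 per well, 1536-well, plated on prespotted compound at 10 μM final, parasite-free screening media added to match infected plates; puromycin 10 μM positive, DMSO 0.5% negative; run in parallel with 48 h PbLuc assay at 37 °C, 5% CO2; viability by CellTiter-Glo luminescence, normalized to controls.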

Row | Structure (SMILES) | cytotoxicity at 10 µM [%]
1 | Cc1ccc(C(=O)NCCCN2CCOCC2)c(Cl)c1 | -12.5
2 | O=C(NCCN1CCOCC1)N1CCN(c2ccccc2)CC1 | 8.84
3 | Cc1ccnc(NC(=O)c2ccc(Br)o2)c1 | -10.5
4 | O=C1NC[C@H]2CN(Cc3nccs3)CCN12 | -4.9
5 | CC(=O)NC[C@H]1COCc2nc3cc(S(C)(=O)=O)ccc3n21 | 0.722
6 | O=C(NCc1ccccc1)[C@@H]1Cc2[nH]cnc2CN1CC1CC1 | 3.17
7 | O=C1CCC(c2ccc(Cl)cc2)=NN1CN1CCCCCC1 | 35.7
8 | COCCn1cc(CC(=O)Nc2nc3c(s2)CCC3)c2ccccc21 | 32.8
9 | COC(=O)c1ccc(C(=O)NCC(O)c2cccn2C)cc1 (stereo not given) | -3.84
10 | COc1ccc(C[C@H]2CNCC[C@@H]2OCC2CC2)cc1 | -1.24
11 | c1nc2n(c1CN1CCOCC1)CCN(C1CCOC1)CC2 (stereo not given) | -136
12 | COCC(=O)N1CCc2nc(C(=O)Nc3cccnc3)sc2CC1 | 7.98
13 | Cc1noc(C)c1CN1CC2(CCN(C(=O)c3ccc[nH]3)C2)CC1=O (stereo not given) | 6.27
14 | CN(Cc1cn2c(n1)CN(C(=O)c1cccnc1)CC2)Cc1ccco1 | -2.19
15 | CCC(=O)N1CCC2(COCc3c(C)nc(N(C)C)nc32)C1 (stereo not given) | -31.5
16 | Fc1cnc(N2CCC3(COCc4cnc(NCC5CC5)nc43)C2)nc1 (stereo not given) | -4.43
17 | O=c1[nH]cc(N2CCOCC2)c(=O)[nH]1 | 6.36
18 | COCC(=O)N1CCCC(c2csc(NC(C)=O)n2)C1 (stereo not given) | -17.2
19 | CN1CCNC(Cc2ccc(-c3cccs3)cc2)C1=O (stereo not given) | -29.3
20 | CN(CC1(O)CCCN(c2ccccn2)C1)C(=O)CC1CCOCC1 (stereo not given) | -5.44
21 | CC(=O)N1CCC(c2ccnc(Nc3ccc(C)cn3)n2)C1 (stereo not given) | -16.7
22 | Cc1cc(CN2CCN(C(C)C(=O)NCc3cccs3)CC2)no1 (stereo not given) | -0.335
23 | Cc1cccc2nc(CN3CCC(N4CCN(C)C4=O)CC3)cn12 | -0.337

Row | Structure (SMILES) | cytotoxicity at 10 µM [%]
24 | O=C(Nc1ccc(-c2ccccc2)cn1)C1CCN(C(=O)C2CC2)CC1 | -14.8
25 | Cc1nc2cc(=O)[nH]n2c(C)c1CNC(=O)C(C)(C)c1ccccc1 | 1.1
26 | Cc1nc(CN2CCN(c3ccc(Cl)cn3)CC2)no1 | 1.3
27 | CCN(Cc1ccco1)C(=O)C1=NN(c2ccccc2)C(=O)CN1 | 6.35
28 | Cc1ccc(CN(C(=O)NCC2CCCO2)C2CC2)o1 (stereo not given) | -151
29 | C=C(C)CN(CC)C(=O)c1cc(F)ccc1NS(C)(=O)=O | -2.12
30 | O=C(CCC(=O)N1CCOCC1c1ccccc1)c1cccs1 (stereo not given) | -1.26
31 | Cc1ccccc1C(=O)NCCC(=O)NS(=O)(=O)c1cccnc1 | -11.6
32 | O=C(NCCOc1ccc(Cl)cn1)NCCc1ccccn1 | 7.95
33 | NC(=O)N1CCCC1COC(=O)c1ccc(F)cc1Br (stereo not given) | 0.616
34 | Cc1nn(C)c(N2CCCN(C)CC2)c1CNC(=O)CC1CCCC1 | -7.43
35 | CC(=O)c1ccc(NC(=O)NC(C)c2ccc3c(c2)CC(=O)N3)cc1 (stereo not given) | -8.03
36 | O=C(C1CC1)N1CCN(C(=O)C2CC(=O)N(c3ccccc3Br)C2)CC1 (stereo not given) | 12.8
37 | Cc1cnc(NC(=O)N2CCC(N3CCCCC3=O)CC2)s1 | -0.772
38 | Cc1csc(NC(=O)CN2CCc3nn(C)c(=O)cc3C2)n1 | -0.995
39 | CN(CC(=O)Nc1cc(-c2cc(Cl)cc(Cl)c2)[nH]n1)S(C)(=O)=O | 6.72
40 | NC(=O)CSc1ccccc1NC(=O)CC1C=CCC1 (stereo not given) | -131
41 | CC(C)(C)CC(=O)Nc1ccccc1SCC(N)=O | -138
42 | C1CN(c2nc(C3CC3)ns2)CCS1 | -11.6
43 | COc1ccc2cc(CN(C)C(C)c3nc(C(C)(C)C)no3)ccc2c1 (stereo not given) | 1.44
44 | CC(C)c1nnc2n1CCN(C(=O)c1ccc(OCC3CC3)nc1)C2 | -0.556
45 | CNC(=O)NC(C)c1nc(-c2ccccc2)c[nH]1 (stereo not given) | 0.995
46 | Cc1ccccc1OCCN1CCCC1CS(N)(=O)=O (stereo not given) | 18.3

Row | Structure (SMILES) | cytotoxicity at 10 µM [%]
47 | COc1c(Br)cccc1CCNC(=O)c1ncoc1C | 3.39
48 | OCCCNC1CCc2cc3c(cc21)OCCO3 (stereo not given) | -5.93
49 | Cc1nc(NC(=O)C2CCCN(C(=O)C3CC3)C2)sc1C (stereo not given) | 3.71
50 | Cc1cc(C)cc(OCC(=O)N2CCCC2)c1 | 5.04
51 | CC(=O)Nc1ccc(CNc2ccn(Cc3ccccc3)n2)cc1 | 10.1
52 | O=C(Nc1cc(-n2cccc2)ccc1F)N1CCCC1 | -4.22
53 | CC(=O)NS(=O)(=O)c1ccc2c(c1)N(C)CCC2 | -0.89
54 | c1csc(CNc2ccccc2Cn2cncn2)c1 | 11.5
55 | O=C(Cc1ccc(Cl)cc1)N1CCC(O)(C(F)(F)F)C1 (stereo not given) | -12.3
56 | O=C(NCCc1nnc2n1CCCCC2)N1CCC2(CCCC2)CC1 | -7.94
57 | O=C(c1cn(-c2ccccc2Cl)nn1)N1CCCSCC1 | -4.26
58 | CC(C)Oc1ccc(CSc2nnc(CN3CCCC3=O)o2)cc1 | -1.71
59 | CCNC(=O)N1CCCCC1CCNS(C)(=O)=O (stereo not given) | -7.71
60 | CCCN1CCN(Cc2nccn2CC)C(C)C1 (stereo not given) | 8.14
61 | Cn1nccc1-c1ncc(-c2cc(C(=O)O)n(CC3CC3)c2)cn1 | 1.55
62 | CN1CCN(Cc2cnn(-c3ccccc3Cl)c2)[C@H]2CS(=O)(=O)C[C@H]21 | 6.19
63 | Oc1ccccc1-c1cc(-c2nc(C3CC3)n[nH]2)[nH]n1 | 0.45
64 | CCCc1cc(C(=O)N2Cc3ccccc3C2)[nH]n1 | 2.02
65 | O=C(CN1C(=O)CCNC1=O)N1CCOC(c2ccc(Cl)c(Cl)c2)C1 (stereo not given) | 6.28
66 | Cc1nc(C2CCNCC2)cc(N2CCOc3ccccc3C2)n1 | -2.3
67 | COc1cc(-c2nc3c([nH]2)CCCNC3=O)ccc1O | 16.9
68 | CCn1c(CN2CCCC2)nnc1C1CCN(Cc2cc(C)no2)CC1 | 3.6
69 | CCc1cnc(NCC(c2ccncc2)N2CCOCC2)nc1 (stereo not given) | 8.71

Row | Structure (SMILES) | cytotoxicity at 10 µM [%]
70 | O=c1cc(N2CCCCC2)cnn1CCCn1cccn1 | -48.9
71 | CNC(=O)c1cc(-n2ccnc2-c2cnc(N(C)C)nc2)ccc1OC | -6.91
72 | CC(=O)N[C@@H](CC(C)C)C(=O)N1CCC(n2cc(CC(C)C)nn2)CC1 | -10.8
73 | CCc1nc(N)nc(N2CCCC3(CCN(C)CC3)CC2)c1C | -179
74 | CCO[C@H]1COC[C@@H]1NC(=O)c1c[nH]nc1C1CCCCC1 | -3.13
75 | Cc1cn2cc(-c3nc4c([nH]3)CCCNC4=O)nc2s1 | 5.48
76 | CCc1cnc(NCCCN2CCC(O)CC2)nc1 | 3.44
77 | CC(C)C[C@H](NC(=O)c1cc(-c2cccn2C)n[nH]1)C(N)=O | 3.7
78 | CC(C)N(C)CC(=O)N(C)C(c1cccc(F)c1)c1ccccn1 (stereo not given) | -6.14
79 | Cc1ccccc1CN(C)C(=O)CN1CCCC(Cn2cncn2)C1 (stereo not given) | -2.87
80 | CCOCCN1CCN(CCCS(C)(=O)=O)CC1C (stereo not given) | -4.14
81 | CN(Cc1ccccc1C#N)C1CCN(CCc2ccccn2)CC1 | -6.55
82 | Cc1noc(C)c1CN(C)CC(c1cccs1)N1CCOCC1 (stereo not given) | -4.98
83 | c1cnnc(N2CCCC2CNCc2cscn2)c1 (stereo not given) | -5.78
84 | COC(=O)c1cc(C(=O)N2CCOC(C)(C)C2)n(-c2ccccc2)n1 | -2.81
85 | O=C(Cc1ccc2c(c1)OCCO2)NC1CCCCC1 | -12.3
86 | CCc1noc(C(C)N2CCN(CC)CC2)n1 (stereo not given) | -6.01
87 | Cc1nn(C)c(N(C)C)c1CNCc1ccc(Cn2cncn2)cc1 | -6.94
88 | O=C(NCCc1cccs1)NCC(O)c1cccc(F)c1 (stereo not given) | -4.07
89 | CN(C)c1ncccc1CNS(=O)(=O)c1ccc(F)cc1F | -3
90 | CCc1ccsc1C(=O)N1CCN(CC(N)=O)CC1 | -1.1
91 | Cc1nc(CN(C)C2CCN(Cc3nnc(C4CC4)o3)C2)no1 (stereo not given) | -5
92 | CN(Cc1ccco1)C(=O)CN1CCOC(Cn2cccn2)C1 (stereo not given) | -9.91

Row | Structure (SMILES) | cytotoxicity at 10 µM [%]
93 | FC(F)CN1CCOC(Cn2cccn2)C1 (stereo not given) | -9.94
94 | Cc1nn(C)c(C)c1C1CCCN1Cc1nc2ccccc2n1C (stereo not given) | -14.4
95 | Cc1ccc(S(=O)(=O)NCc2cccc(C(=O)N3CCCC3)c2)cc1F | -14.5
96 | COc1cccc(COCC(=O)N2CCCC2Cn2cccn2)c1 (stereo not given) | -0.153
97 | c1ccc2oc(CN3CCOC(Cn4cccn4)C3)nc2c1 (stereo not given) | -18.2
98 | O=C(NCCC(=O)N1CCCc2ccccc21)c1c(F)cccc1F | -14.5
99 | CCCc1ccc(C(=O)N2CCn3c(nnc3C(C)C)C2)cc1 | 9.83
100 | CCc1nnsc1C(=O)N1CCCN(Cc2cnn(CC)c2)CC1 | -1.76
101 | CC(C)OCCCN(Cc1cnn(C)c1)Cc1ccccn1 | 1.24
102 | O=S(=O)(C1CC1)N1CCn2cc(CNc3ccccn3)nc2C1 | 8.04
103 | O=C(c1c[nH]cn1)N1CCCn2c(CN3CCCCC3)nnc2C1 | -3.03
104 | COCCN1CCO[C@H]2CN(C(=O)c3ccncc3F)C[C@H]21 | -141
105 | CN1CCN(C(=O)CCc2ccccc2)Cc2cccnc21 | -1.04
106 | O=C1COC2(CCN(Cc3ccncc3)CC2)CN1 | -1.81
107 | Fc1ccc(CN2CCn3cc(Cn4cccn4)nc3C2)cc1 | 0.864
108 | c1ccc(C[C@H]2CN(C3CCOCC3)CC[C@H]2OCC2CC2)cc1 | 0.994
109 | CCCS(=O)(=O)N1Cc2nccn2CC(CN(C)C)C1 (stereo not given) | -106
110 | Cc1nn(C)c(N(C)C)c1CNCC(O)COc1ccccc1 (stereo not given) | -0.0582
111 | O=C1N(c2cccnc2)CCC12CCCN(Cc1cccnc1)C2 (stereo not given) | 0.951
112 | Cc1nc(CN2C(=O)CC[C@@H]3[C@H]2CCN3C2CCOC2)cs1 (stereo not given in full) | -141
113 | O=C(O)c1cc(C=Cc2ccc3ccccc3c2)ncn1 | -13.6
114 | CCN(CCSc1ccccc1)C(=O)c1cn(C2CCC(N)CC2)nn1 (stereo not given) | -2.93
115 | CN1C(=O)[C@@H]2CC[C@H]1CN(C(=O)Nc1ccccc1C(F)(F)F)C2 | -2.53
